Experiment [1] has as its target T1, Cholesteryl ester transfer protein (Homo sapiens, UniProt P11597).
T1 sequence (P11597 whole entry): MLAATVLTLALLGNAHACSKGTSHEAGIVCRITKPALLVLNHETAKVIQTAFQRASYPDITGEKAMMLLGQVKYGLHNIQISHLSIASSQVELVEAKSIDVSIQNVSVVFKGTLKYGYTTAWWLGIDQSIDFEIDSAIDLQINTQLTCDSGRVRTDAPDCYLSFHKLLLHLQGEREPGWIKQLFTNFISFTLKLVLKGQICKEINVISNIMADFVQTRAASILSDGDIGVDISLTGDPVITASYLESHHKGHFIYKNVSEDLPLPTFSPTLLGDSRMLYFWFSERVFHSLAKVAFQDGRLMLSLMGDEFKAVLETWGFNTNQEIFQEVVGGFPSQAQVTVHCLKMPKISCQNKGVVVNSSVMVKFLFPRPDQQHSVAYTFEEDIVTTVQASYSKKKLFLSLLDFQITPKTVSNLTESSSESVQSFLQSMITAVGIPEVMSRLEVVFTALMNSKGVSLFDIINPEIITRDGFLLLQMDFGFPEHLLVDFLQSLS
Description: In vitro concentration required to inhibit 50% of cholesteryl ester transfer protein mediated cholesteryl ester transfer from HDL to VLDL and LDL in human plasma. In kind it is cell-free. Summed up:
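Compound dissolved in 1:1 N-methyl-2-pyrrolidinone/PEG 400 and added to human plasma, with organic solvent at 2% final. Plasma then incubated with [3H]CE-labelled HDL at 37 °C for 4 h. ApoB lipoproteins precipitated with dextran sulfate (0.075% final) and MgCl2 (37.5 mM final). Transfer taken as the loss of supernatant HDL radioactivity. IC50 estimated from five-dose response curves.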

Experiment [2] deals with Oryctolagus cuniculus. As to the kind of experiment: In vivo percent inhibition of cholesteryl ester transfer protein was measured 3h after oral administration of 30 mg/kg JW rabbits plasma. In kind it is functional. The method, boiled down:
(§1)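 Male JW rabbits, 11-15 weeks old, dosed orally; plasma taken 3 h post-dose and spun at 11000g for 5 min at 4 °C. Plasma (1.8 µL) diluted to 600 µL in Tris-buffered saline pH 7.4 with 0.1 mg/mL BSA. Incubated 15 h at 37 °C with [3H]CE-HDL and VLDL/LDL, then VLDL/LDL precipitated with dextran sulfate/MgCl2 and supernatant counted. Inhibition expressed relative to vehicle-dosed rabbits.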

Experiment [3] concerns the target T2, Cholesteryl ester transfer protein (Homo sapiens) (UniProt P11597).
T2 sequence (whole entry): T1 sequence (P11597 whole entry)
Description: Percent inhibition of cholesteryl ester transfer protein in human plasma at 5 uM. In kind it is cell-free.

Experiment [4] addresses T2, Cholesteryl ester transfer protein (Homo sapiens). As to the kind of experiment: Percent inhibition of cholesteryl ester transfer protein in human plasma at 9 uM. In kind it is cell-free.
For experiment [5], the system named is Oryctolagus cuniculus. Description: In vivo percent elevation evaluated from the plasma HDL levels in JW rabbits by oral administration of 30 mg/kg once a day for 3 days. In kind it is functional. The method, boiled down:
(§2)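 Male JW rabbits, 11-15 weeks old, N = 5, dosed orally once daily for 3 days. ApoB lipoproteins in plasma precipitated with 13% PEG 6000, and HDL cholesterol measured by enzymatic assay. Elevation expressed relative to vehicle-dosed rabbits.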

For experiment [6], the system named is Oryctolagus cuniculus. As to the kind of experiment: In vivo percent inhibition of cholesteryl ester transfer protein was measured 3h after oral administration of 10 mg/kg JW rabbits plasma. In kind it is functional. The method, boiled down: as §1
The test system of experiment [7] is Oryctolagus cuniculus. Description: In vivo percent elevation evaluated from the plasma HDL levels in JW rabbits by oral administration of 100 mg/kg once a day for 3 days. In kind it is functional. Summed up: as §2

Regarding `CC1(C(=O)Nc2ccccc2SSc2ccccc2NC(=O)C2(C)CCCCC2)CCCCC1`, the IC50 in experiment [1] was determined as 8 µM. This counts as single-digit micromolar.

On to `CCCCCCCC1(C(=O)Nc2ccccc2S)CCCCC1`, for which, in experiment [1], it took 7 µM to reach half-maximal inhibition (IC50).

Take `CCC(CC)CC1(C(=O)Nc2ccccc2SC)CCCCC1`: in experiment [1], the IC50 was more than 300 µM.

With `CCCCCCC1(C(=O)Nc2ccccc2S)CCCCC1`, it took 6 µM to reach half-maximal inhibition in experiment [1] (IC50).

As to `CC(=O)Nc1ccccc1SSc1ccccc1NC(C)=O`, the IC50 in experiment [1] is 500 µM. This IC50 lies about 83-fold higher than the previous one.

In experiment [1], `CN(C(=O)C(C)(C)C)c1ccccc1SSc1ccccc1N(C)C(=O)C(C)(C)C` had a half-maximal inhibitory concentration (IC50) of more than 300 µM.

`CC(C)CCCC1(C(=O)Nc2ccccc2S)CCCCC1` displayed an IC50 in experiment [1] of 6 µM.

In experiment [1], `CCC(=O)Nc1ccccc1SSc1ccccc1NC(=O)CC` displayed a half-maximal inhibitory concentration (IC50) of 180 µM. This IC50 lies about 30-fold higher than the previous one.

In the case of `CCC(CC)CC1(C(=O)Nc2ccccc2SC(C)=O)CCCCC1`, the inhibition in vivo at 30 mg/kg in the experiment with Oryctolagus cuniculus [2] came out at 40%.

In turn, `CC(C)(C)C(=O)Nc1cccc(SSc2cccc(NC(=O)C(C)(C)C)c2)c1` came in with an IC50 in experiment [1] of more than 500 µM.

In the case of `CC1(C(=O)Nc2ccccc2OC(=O)Cc2ccccc2)CCCCC1`, the IC50 in experiment [1] is more than 300 µM.

With `CCC(CC)CC1(C(=O)Nc2ccccc2S)CCCCC1`, the inhibition in experiment [3] turned out to be 50%. In addition, the IC50 in experiment [1] was 5 µM.

Consider `CCCCCCCC(=O)Nc1ccccc1SSc1ccccc1NC(=O)CCCCCCC`, for which the midpoint of inhibition in experiment [1], the IC50, lay at 21 µM.

Consider `CC(C)(C)C(=O)Nc1ccc(SSc2ccc(NC(=O)C(C)(C)C)cc2)cc1`, for which the concentration for half-maximal inhibition (IC50) in experiment [1] is more than 500 µM.

`CCCCC1(C(=O)Nc2ccccc2S)CCCCC1` showed an IC50 in experiment [1] of 9 µM.

For `CCC(CC)CC1(C(=O)Nc2ccccc2SC(=O)C(C)C)CCCCC1` [DALCETRAPIB], in experiment [4], the inhibition worked out at 50%. The molecule also displayed an inhibition in vivo at 30 mg/kg in the experiment on Oryctolagus cuniculus [2] of 95%. Also, the Elevation worked out at 27% with Oryctolagus cuniculus [5] and 54% with Oryctolagus cuniculus [7]. This molecule also came in with an inhibition in vivo at 10 mg/kg with Oryctolagus cuniculus [6] of 35%. This molecule also registered an IC50 in experiment [1] of 6 µM.

In the case of `CC(C)(C)C(=O)Nc1ccccc1SSc1ccccc1NC(=O)C(C)(C)C`, in experiment [1], the IC50 is 13 µM.

`CC(C)(C)NC(=O)c1ccccc1SSc1ccccc1C(=O)NC(C)(C)C`: the half-maximal inhibitory concentration (IC50) in experiment [1] is more than 500 µM.

For `CCCCCC1(C(=O)Nc2ccccc2S)CCCCC1`, 7 µM corresponded to half-maximal inhibition in experiment [1] (IC50).

In the case of `CCC(CC)CC1(C(=O)Nc2ccccc2SC(=O)C(C)(C)C)CCCCC1`, the inhibition in vivo at 30 mg/kg with Oryctolagus cuniculus [2] came out at 32%.

The IC50 is the concentration at which inhibition is half-maximal. Higher therefore signals weaker potency. Usually inhibition in vivo stands for how much of the control response was suppressed. Lower therefore signals a weak effect. As usually defined, the inhibition is the relative decrease from the control value, in per cent. A higher inhibition goes with a response far below the control.
